Molecules are shown by their SMILES. The source made the active and inactive calls. The calls are words filed in the database; no cut-off is given here.

Assay [1] concerns the target T1, Proteinase-activated receptor 1 (Homo sapiens) (UniProt P25116).
T1 sequence (whole entry): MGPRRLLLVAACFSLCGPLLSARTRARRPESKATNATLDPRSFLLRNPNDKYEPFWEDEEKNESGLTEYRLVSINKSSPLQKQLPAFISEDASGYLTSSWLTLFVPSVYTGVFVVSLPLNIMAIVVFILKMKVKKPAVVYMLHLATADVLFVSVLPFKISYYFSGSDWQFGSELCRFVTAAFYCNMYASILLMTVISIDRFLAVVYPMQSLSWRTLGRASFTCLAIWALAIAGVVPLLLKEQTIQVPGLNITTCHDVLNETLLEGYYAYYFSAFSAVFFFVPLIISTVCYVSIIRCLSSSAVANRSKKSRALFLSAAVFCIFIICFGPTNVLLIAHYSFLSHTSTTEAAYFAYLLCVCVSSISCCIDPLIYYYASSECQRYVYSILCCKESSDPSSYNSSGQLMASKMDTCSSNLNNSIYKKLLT
The assay is described as follows: Antagonist activity at PAR1 in human EAhy926 cells assessed as inhibition of TFLLRN-NH2-induced intracellular calcium mobilization at 10 uM pretreated for 15 mins followed by TFLLRN-NH2 addition measured at 5 secs interval for 250 secs by Fluo-4/AM dye based fluorescence assay. The format is functional, cell-based. For orientation: Calcium flux is commonly read through the fluorescence of an indicator in the cells.

Assay [2] addresses T2, Proteinase-activated receptor 2 (Homo sapiens, UniProt P55085).
T2 sequence (P55085 whole entry): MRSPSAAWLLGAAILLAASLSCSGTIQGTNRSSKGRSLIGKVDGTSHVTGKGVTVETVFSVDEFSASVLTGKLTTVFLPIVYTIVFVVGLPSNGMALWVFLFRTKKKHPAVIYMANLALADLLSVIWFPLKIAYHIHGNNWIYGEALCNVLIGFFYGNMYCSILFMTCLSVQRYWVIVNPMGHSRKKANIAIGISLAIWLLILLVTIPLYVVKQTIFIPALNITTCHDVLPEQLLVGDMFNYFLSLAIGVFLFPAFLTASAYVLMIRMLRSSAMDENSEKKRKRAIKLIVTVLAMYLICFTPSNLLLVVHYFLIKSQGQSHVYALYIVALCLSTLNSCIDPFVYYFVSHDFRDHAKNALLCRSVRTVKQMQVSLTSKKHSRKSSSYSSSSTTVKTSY
As to the kind of experiment: Antagonist activity at PAR2 in human EAhy926 cells assessed as inhibition of SLIGKV-NH2-induced intracellular calcium mobilization pretreated for 15 mins followed by SLIGKV-NH2 addition measured at 5 secs interval for 250 secs by Fluo-4/AM dye based fluorescence assay. Type of assay: functional, cell-based. In short, it runs like this:
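EA.hy926 monolayers (25,000 cells/well, 40–48 h) were loaded with 2 µM Fluo-4/AM for 40–50 min at 37 °C in HBSS-HEPES with 2.5 mM probenecid, pH 7.4. Antagonist in 10% DMSO vehicle was added for 15 min at 37 °C, then SLIGKV-NH2 (5 µM for curves, 3.16 µM for selectivity). Read at ex485/em525, 20 basal scans. Peak RFU/basal was normalised to a same-column vehicle well; curves from ≥3 repeats fitted by 4-parameter regression.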

In assay [3] the target is Proteinase-activated receptor 2 (Homo sapiens) (UniProt P55085). The assay is described as follows: Antagonist activity at PAR2 in human EAhy926 cells assessed as inhibition of SLIGKV-NH2-induced intracellular calcium mobilization at 10 uM pretreated for 15 mins followed by SLIGKV-NH2 addition measured at 5 secs interval for 250 secs by Fluo-4/AM dye based fluorescence assay. Type of assay: functional, cell-based. Summed up: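 EA.hy926 monolayers were Fluo-4/AM-loaded (2 μM, with 2.5 mM probenecid in HBSS-HEPES) and pretreated 15 min at 37 °C with 10 μM antagonist in 10% DMSO vehicle. They were then stimulated with 3.16 μM SLIGKV-NH₂. Fluorescence (485/525 nm) was read every 5 s. The peak rise over basal, divided by basal, was normalized to the vehicle well.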

Assay [4] addresses T3, Proteinase-activated receptor 1 (Homo sapiens, UniProt P25116).
T3 sequence (P25116 whole entry): T1 sequence (whole entry)
As to the kind of experiment: (§1) Antagonist activity at PAR1 in human EAhy926 cells assessed as inhibition of TFLLRN-NH2-induced intracellular calcium mobilization pretreated for 15 mins followed by TFLLRN-NH2 addition measured at 5 secs interval for 250 secs by Fluo-4/AM dye based fluorescence assay. Type of assay: functional, cell-based. Summed up:
(§2)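 EA.hy926 cells were used at passage 2–11, seeded at 25,000/well and grown 40–48 h at 37 °C to >80% confluence. Cells were loaded with Fluo-4/AM (2 μM) in HBSS-HEPES containing 2.5 mM probenecid, pH 7.4, for 40–50 min, then washed twice. Antagonist in 10% DMSO vehicle was added for 15 min at 37 °C before agonist. Agonist was 5 μM TFLLRN-NH₂; ex 485/em 525 nm.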

Assay [5] deals with T1, Proteinase-activated receptor 1 (Homo sapiens). As to the kind of experiment: Negative allosteric modulation of PAR1 in human EAhy926 cells assessed as inhibition of TFLLRN-NH2-induced intracellular calcium mobilization at 10 uM pretreated for 20 to 30 mins followed by compound washout and subsequent incubation for 10 mins prior to TFLLRN-NH2 addition measured at 5 secs interval for 250 secs by Fluo-4/AM dye based fluorescence assay. Type of assay: functional, cell-based. In short, it runs like this: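 EA.hy926 cells grown 40–48 h to confluence, loaded with Fluo-4/AM in HBSS-HEPES with 2.5 mM probenecid for 40–50 min at 37 °C, washed. Antagonist or vehicle (10% DMSO) added for 20–30 min, then washed twice with buffer, 10 min at 37 °C each. TFLLRN-NH2 (5 μM) added; emission 525 nm (ex 485) read against basal.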

For assay [6] the target is unchanged. The assay is described as §1. The format is functional, cell-based. More on the design: concentration or dose not given beside the values. Summed up: as §2
For assay [7] the target is unchanged. Type of assay: functional, cell-based. Conditions: 0.316 uM.
Assay [8] has as its target Proteinase-activated receptor 2 (Homo sapiens) (UniProt P55085). The format is functional, cell-based. To be noted: 0.316 uM.
For assay [9], the target named is T1, Proteinase-activated receptor 1 (Homo sapiens). Conditions: 0.316 uM.

With `CC[C@H](C)[C@H](NC(=O)[C@H](CC1CCCCC1)NC(=O)c1ccno1)C(=O)NCc1ccccc1OC`, the inhibition entry in assay [1] was “inactive”. For the same compound, the IC50 in assay [2] came out at 1.7 µM.

For `Clc1ccc(Cn2c(Cc3ccccc3)nc3ccccc32)cc1`, in [1], the inhibition entry was “inactive”.

Take `CCCC(=O)Nc1cccc(NC(=O)c2ccccc2Br)c1`: the inhibition result in [3] is “inactive”. Further, the IC50 in assay [4] (read-out: IC50) was found to be 0.85 µM. Further, in [5], the inhibition entry is “Active”.

Consider `CCCCC(=O)Nc1cccc(NC(=O)c2ccccc2Br)c1`, for which the inhibition in assay [6] was found to be 49%.

Consider `C#CCCC(=O)Nc1cccc(NC(=O)c2ccccc2Br)c1`, for which the figures for the IC50 in [4] (read-out: IC50) and in assay [4] (read-out: pIC50 (converted)) were 81 µM and 100 µM, respectively. For the same compound, in assay [6], the inhibition stood at 79%.

On to `CCC(=O)Nc1cccc(NC(=O)c2ccccc2Br)c1`, for which the results for the IC50 in assay [4] (read-out: IC50) and in [4] (read-out: pIC50 (converted)) were 3.3 to 3.31 µM and 3.16 µM, respectively. Further, in assay [6], the inhibition is 68%.

Turning to `NCC[C@H](NC(=O)[C@H](Cc1ccc(F)c(F)c1)NC(=O)Nc1ccc2c(CN3CCCC3)nn(Cc3c(Cl)cccc3Cl)c2c1)C(=O)NCc1ccccc1`, the inhibition result in [7] is “Active”. Further, the IC50 in assay [4] (read-out: IC50) amounted to 0.02 µM. Further, the inhibition result in assay [8] was “inactive”.

Regarding `CCOC(=O)N[C@@H]1CC[C@@H]2[C@@H](C1)C[C@H]1C(=O)O[C@H](C)[C@H]1[C@H]2/C=C/c1ccc(-c2cccc(F)c2)cn1`, the inhibition result in assay [9] and in assay [8] was “inactive” throughout.

As for `CC(C)CC(=O)Nc1cccc(NC(=O)c2ccccc2Br)c1`, the IC50 in [4] (read-out: IC50) is 3.16 µM. Moreover, the inhibition in assay [6] was found to be 74%. Also, the inhibition result in assay [5] was “Active”.

As for `CCOc1cc2c(c(F)c1OCC)C(=N)N(CC(=O)c1cc(N3CCOCC3)c(OC)c(C(C)(C)C)c1)C2` [ATOPAXAR], the IC50 in assay [4] (read-out: IC50) turned out to be 0.033 µM. The inhibition in assay [6] came out at 94%. The inhibition entry in [8] is “inactive”.

As to `CCCCNc1cccc(NC(=O)c2ccccc2Br)c1`, the inhibition result in assay [3] is “inactive”. The IC50 in [4] (read-out: IC50) amounted to 0.97 µM. Besides, the inhibition entry in assay [5] is “Active”.

Take `C#CCCC(=O)NCC[C@H](NC(=O)[C@H](Cc1ccc(F)c(F)c1)NC(=O)Nc1ccc2c(CN3CCCC3)nn(Cc3c(Cl)cccc3Cl)c2c1)C(=O)NCc1ccccc1`: the IC50 in assay [4] (read-out: pIC50 (converted)) was 0.316 µM. In assay [6], the inhibition came out at 76%.

For `CCCC(=O)Nc1cccc(NC(=O)c2ccccc2N=[N+]=[N-])c1`, the IC50 in [4] (read-out: IC50) was found to be 94 µM. Also, the inhibition in [6] was 77%.

What is called inhibition is the percentage by which the read-out fell short of the control.

Values taken from ChEMBL document CHEMBL4219243, “Characterization of Protease-Activated Receptor (PAR) ligands: Parmodulins are reversible allosteric inhibitors of PAR1-driven calcium mobilization in endothelial cells” (Bioorg Med Chem, 2018).
